Calls of active or inactive are those of the source.
Columns and labels:
Histamine H2 receptor = Histamine H2 receptor (Rattus norvegicus, UniProt P25102); experiment: Antagonist activity at histamine H2 receptor in Charles River rat assessed as inhibition of histamine-mediated electrically stimulated uterine contraction
Summary of the method: (§1)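 Uteri taken from female rats (150–200 g) primed with diethylstilbesterol (0.16 mg/rat) 16–20 h before sacrifice. Single horns were held in McEwen's solution at 34 °C under 95% O2–5% CO2. They were stimulated electrically every 50 s for 10 s with maximal current and 60 Hz trains of 1-ms pulses, and the block of the histamine response was scored. Footnote cutoff: under 30% reduction with test compound at 20 µg/mL.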

Canis familiaris [1] = experiment: Antisecretory activity in Beagle dog assessed as inhibition of gastrin tetrapeptide-stimulated gastric acid secretion at 20 mg/kg, po administered 1 hr prior to gastrin tetrapeptide challenge measured every 30 mins for 90 mins relative to placebo control; type: functional; conditions: Canis lupus familiaris, Stomach
Summary of the method: (§2)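 Conscious female beagles (7–10 kg) with a chronic gastric fistula received compound through the gastric cannula, called oral. Gastric output was collected over three 30-min periods (90 min) after the stimulant. Titratable acid in an aliquot was titrated to pH 7 with 0.01 N NaOH using a glass-calomel electrode. The value is the maximal % drop in acid concentration against a placebo trial in the same dog, with SE where more than two animals.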

Canis familiaris [2] = experiment: Antisecretory activity in Beagle dog assessed as inhibition of histamine-stimulated gastric acid secretion at 40 mg/kg, po administered 1 hr prior to histamine challenge measured every 30 mins for 90 mins relative to placebo control; type: functional, organism-based; design: dose 40 mg/kg; conditions: Canis lupus familiaris, Stomach; summary of the method: as §2
[3] = target: Histamine H2 receptor (Rattus norvegicus) (UniProt P25102); experiment: Antagonist activity at histamine H2 receptor in Charles River rat assessed as inhibition of histamine-mediated electrically stimulated uterine contraction at 20 ug/mL relative to histamine-treated placebo; summary of the method: as §1
Chain of Histamine H2 receptor (Rattus norvegicus) (P25102 whole entry): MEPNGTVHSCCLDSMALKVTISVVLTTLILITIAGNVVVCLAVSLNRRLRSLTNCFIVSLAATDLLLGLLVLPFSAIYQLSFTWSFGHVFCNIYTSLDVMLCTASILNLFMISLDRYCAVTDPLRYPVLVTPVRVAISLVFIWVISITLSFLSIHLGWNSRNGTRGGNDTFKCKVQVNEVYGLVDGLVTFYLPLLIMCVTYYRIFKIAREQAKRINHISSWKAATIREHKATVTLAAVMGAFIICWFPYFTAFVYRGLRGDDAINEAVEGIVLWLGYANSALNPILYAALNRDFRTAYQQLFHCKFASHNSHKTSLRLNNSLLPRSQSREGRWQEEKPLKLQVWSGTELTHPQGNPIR

[4] = target: Histamine H2 receptor (Cavia porcellus) (UniProt P47747); experiment: Antagonist activity at histamine H2 receptor in Hartley guinea pig atrium assessed as ratio of histamine concentration required in control to that required in presence of compound to increase atrium rate by 50 beats/min at 10 ug/mL; conditions: Cardiac atrium
Chain of Histamine H2 receptor (Cavia porcellus) (P47747 whole entry): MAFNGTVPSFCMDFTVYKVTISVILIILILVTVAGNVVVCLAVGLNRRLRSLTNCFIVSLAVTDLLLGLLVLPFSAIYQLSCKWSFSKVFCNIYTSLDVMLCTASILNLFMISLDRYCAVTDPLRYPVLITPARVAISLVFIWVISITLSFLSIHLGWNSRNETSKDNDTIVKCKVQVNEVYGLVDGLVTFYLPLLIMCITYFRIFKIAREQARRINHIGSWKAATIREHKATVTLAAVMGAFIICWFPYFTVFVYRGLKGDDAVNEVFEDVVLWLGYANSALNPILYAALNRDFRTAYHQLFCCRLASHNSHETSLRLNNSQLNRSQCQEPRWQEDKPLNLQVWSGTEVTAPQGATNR
Summary of the method: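 Spontaneously beating Hartley guinea pig atria were dissected free of other myocardium and held in McEwen's solution on a transducer. Rate was counted from the tracing. Histamine was given at increasing concentrations (0.05–3.2 µg/mL) with placebo or with inhibitor at 10 µg/mL. The value is the ratio of histamine concentration needed to raise rate by 50 beats/min in the placebo trial to that needed with compound.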

Canis familiaris [5] = experiment: Antisecretory activity in Beagle dog assessed as inhibition of histamine-stimulated gastric acid secretion at 20 mg/kg, po administered 1 hr prior to histamine challenge measured every 30 mins for 90 mins relative to placebo control; type: functional; conditions: Canis lupus familiaris, Stomach; summary of the method: as §2
Canis familiaris [6] = experiment: Antisecretory activity in Beagle dog assessed as inhibition of gastrin tetrapeptide-stimulated gastric acid secretion at 40 mg/kg, po administered 1 hr prior to gastrin tetrapeptide challenge measured every 30 mins for 90 mins relative to placebo control; type: functional, organism-based; design: dose 40 mg/kg; conditions: Canis lupus familiaris, Stomach; summary of the method: as §2

Chain of Histamine H2 receptor (P25102 whole entry): as the sequence (P25102 whole entry) above

Row | Structure (SMILES) | EC50 (Histamine H2 receptor) | inhibition [3] | Ratio [4] | inhibition in vivo at 20 mg/kg (Canis familiaris [1]) | inhibition (Canis familiaris [2]) | inhibition in vivo at 20 mg/kg (Canis familiaris [5]) | inhibition (Canis familiaris [6])
1 | CC(C)c1ccc2ccc(=O)n(CCN(C)C)c2n1 | 2.31 µM |  |  | < 25% | inactive |  | 
2 | CCn1c(=O)ccc2c(C)cc(C)nc21 |  | < 30% |  | < 25% | inactive |  | 
3 | Cc1cc(C)c2c(n1)N(CCN(C)C)C(=O)CC2 | 19.4 µM |  | 0.013 | < 25% | inactive |  | 
4 | CN(C)CCn1c(=O)ccc2ccccc21 |  | < 30% |  | < 25% | inactive |  | 
5 | Cc1cc(C)c2ccc(=O)n(CCN(C3CCCCC3)C3CCCCC3)c2n1 |  | < 30% |  | < 25% | inactive |  | 
6 | CNC(=S)NCCSCc1[nH]cnc1C [METIAMIDE] |  |  | 0.003 | 76% |  | 46% | 
7 | CC(C)Cc1ccc2ccc(=O)n(CCN(C)C)c2n1 | 0.585 µM |  | 0.21 | < 25% | inactive |  | 
8 | CC(C)N(CCn1c(=O)ccc2cccnc21)C(C)C | 76.5 µM |  |  | 51% | inactive |  | 
9 | Cc1cc(C)c2ccc(=O)n(CCN3C(C)(C)CCCC3(C)C)c2n1 |  | < 30% |  | < 25% | inactive |  | 
10 | Cc1cc(C)c2ccc(=O)n(CC[N+](C)(C)C)c2n1 |  | < 30% |  | < 25% | inactive |  | 
11 | C/N=C(\S)NCCSCc1[nH]cnc1C [METIAMIDE] | 1.15 µM |  |  |  |  |  | 
12 | CN(C)CCn1c(=O)ccc2cccnc21 |  | < 30% | 0.54 | 59% | inactive |  | 
13 | Cc1cc(C)c2ccc(=O)n(CCN3CCCCC3)c2n1 | 10.7 µM |  |  | 40% | inactive |  | 
14 | CCc1ccc2ccc(=O)n(CCN(C)C)c2n1 | 3.22 µM |  |  | < 25% | inactive |  | 
15 | Cc1cc(C)c2ccc(=O)n(CC(C)(C)N(C)C)c2n1 | 38 µM |  |  | 38% | inactive |  | 
16 | Cc1cc(C)c2c(n1)N(CCN(C)C)CCC2 | 4.33 µM |  |  |  | inactive |  | inactive
17 | CCCCN(CCCC)CCn1c(=O)ccc2c(C)cc(C)nc21 | 5.46 µM |  |  | 33% | inactive |  | 

Now from value to molecule, other results behind:

Row | EC50 (Histamine H2 receptor) | inhibition [3] | Ratio [4] | Structure (SMILES) | inhibition in vivo at 20 mg/kg (Canis familiaris [1]) | inhibition (Canis familiaris [2]) | inhibition in vivo at 20 mg/kg (Canis familiaris [5]) | inhibition (Canis familiaris [6])
18 |  | < 30% |  | Cc1cnc2c(ccc(=O)n2CCN(C)C)c1 | 58% | inactive |  | 
19 | 14 µM |  |  | Cc1cc(C)c2ccc(=S)n(CCN(C)C)c2n1 | 41% | inactive |  | 
20 |  | < 30% |  | Cc1cc(C)c2ccc(=O)n(CCCN(C)C)c2n1 | 31% | inactive |  | 
21 | 16 µM |  | 0.18 | Cc1cc(C)c2ccc(=O)n(CCN(C)C)c2n1 | 40% | inactive |  | 
22 | 48.2 µM |  |  | Cc1nc2c(ccc(=O)n2CCN(C)C)c(C)c1C | 61% | inactive |  | 
23 | 9.43 µM |  |  | Cc1ccc2ccc(=O)n(CCN(C)C)c2n1 | < 25% | inactive |  | 
24 | 4.78 µM |  | 0.011 | Cc1cc(C)c2ccc(=O)n(CCN(C(C)C)C(C)C)c2n1 | 57% | inactive |  | 
25 |  | < 30% |  | Cc1cc(C(F)(F)F)c2ccc(=O)n(CCN(C)C)c2n1 | 52% | inactive |  | 
26 | 156 µM |  |  | Cc1cc(C)c2ccc(=O)n(CCN)c2n1 | < 25% | inactive |  | 
27 |  | < 30% |  | CN(C)CCn1c(=O)ccc2c(C(F)(F)F)cc(C(F)(F)F)nc21 | 32% | inactive |  | 
28 | 34.7 µM |  |  | Cc1cc(Cl)nc2c1ccc(=O)n2CCN(C)C | < 25% | inactive |  | 
29 | 19 µM |  |  | CCc1cc(CC)c2ccc(=O)n(CCN(C)C)c2n1 | < 25% | inactive |  | 
30 |  | < 30% |  | Cc1cc(C)c2ccc(=O)n(CCCCN(C)C)c2n1 | < 25% | inactive |  | 
31 | 5.35 µM |  |  | Cc1cc(C(F)(F)F)nc2c1ccc(=O)n2CCN(C)C | 34% | inactive |  | 
32 | 26.8 µM |  |  | COc1cc(C)c2ccc(=O)n(CCN(C)C)c2n1 | 27% | inactive |  | 
33 |  | < 30% |  | Cc1ccnc2c1ccc(=O)n2CCN(C)C | 58% | inactive |  | 
34 | 91.2 µM |  |  | CNCCn1c(=O)ccc2c(C)cc(C)nc21 | < 25% | inactive |  | 
35 | 4.1 µM |  |  | CCN(CC)CCn1c(=O)ccc2c(C)cc(C)nc21 | < 25% | inactive |  | 

— ChEMBL document CHEMBL3228026, “Inhibition of gastric acid secretion by 1,8-naphthyridin-2(1H)-ones” (J Med Chem, 1979)
